In series [1] the target is 72 kDa type IV collagenase (Homo sapiens) (UniProt P08253). Briefly: Ratio Kcat to Ki for MMP2.
Series [2] deals with Matrix metalloproteinase-14 (Homo sapiens) (UniProt P50281). In words: Ratio Kcat to […] for MMP14.
The nature of series [3]: Aqueous solubility at pH 7.4. The series is classed as physicochemical. The following applies: aqueous medium.
Series [4] addresses Matrix metalloproteinase-9 (Homo sapiens) (UniProt P14780). Briefly: Ratio Kcat to Ki for MMP9.
Series [5] can be described thus: Compound remaining in mouse blood after 6 hrs. In kind it is ADME, tissue-based. The following applies: read-out: Stability.
Series [6] concerns the target Neprilysin (Homo sapiens) (UniProt P08473). In words: Ratio Kcat to […] for neprilysin.
Series [7] is described as follows: Biodistribution in tumor in mouse bearing human HT1080 relative to doxorubicin. The following applies: in vivo. The series is classed as ADME, organism-based, Neoplasm. The procedure, abridged:
(§1)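 Dox was measured in HT1080 xenograft tumor and in heart tissue 24 h after a single iv dose in mice. The tumor/heart Dox ratio was normalized to the ratio obtained with free Dox.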

Series [8] in a line: Ratio of drug level in tumor to heart in mouse bearing human HT1080 cells relative to doxorubicin. To be noted: ht-1080. In kind it is ADME. The procedure, abridged: as §1
The subject of series [9] is Bone marrow. In words: Bone marrow toxicity in mouse bone marrow assessed as reticulocyte count at 4 umol/kg qd for 10 days. In kind it is tissue-based. To be noted: in vivo, 240 h. A digest of the protocol: (§2)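 Mice were dosed once daily for 10 days (qdx10). Marrow toxicity was read out as the reticulocyte level, expressed as a percentage, and compared with vehicle-treated mice.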

The test system of series [10] is Bone marrow. Briefly: Bone marrow toxicity in mouse bone marrow assessed as reticulocyte count at 14 umol/kg qd for 10 days. In kind it is tissue-based. To be noted: in vivo, 240 h. The procedure, abridged: as §2
Series [11] has as its system Bone marrow. In words: Bone marrow toxicity in mouse bone marrow assessed as reticulocyte count at 6 umol/kg qd for 10 days. In kind it is tissue-based. The following applies: in vivo, 240 h. A digest of the protocol: as §2
The test system of series [12] is Bone marrow. Briefly: Bone marrow toxicity in mouse bone marrow assessed as reticulocyte count at 2 umol/kg qd for 10 days. The series is classed as tissue-based. The following applies: in vivo, 240 h. The procedure, abridged:
as §2

Usually solubility stands for the dissolved amount per volume that the medium holds. Low values mean a poorly soluble substance, high ones a readily soluble substance.

Converted amounts (≈) assume the structure as drawn. Numbered stars: 1 amine (or outer) side, 2 acyl side, 3 side chain; on linkers, the order of the positions; unused ones are H or OH. Square brackets hold non-standard residues; d marks the D form. Peptide text beside a SMILES is read from it. * marks the point of attachment. ξ: configuration not given here. Doxorubicin(3'-N) = COc1cccc2c1C(=O)c1c(O)c3c(c(O)c1C2=O)C[C@@](O)(C(=O)CO)C[C@@H]3O[C@H]1C[C@H](N*)[C@H](O)[C@H](C)O1; X4 = O=C(c1cc(S(=O)(=O)O)cc(S(=O)(=O)O)c1)*; Cit = NC(=O)NCCC[C@H](N)C(=O)O; Suc = O=C(CCC(=O)[*:2])[*:1]; X5 = O=C(CS(=O)(=O)O)*; ξP = O=C(O)C1CCCN1; Bn = c1ccc(C*)cc1 Bounds are passed on as bounds.

Matrix metalloproteinase-9 (Homo sapiens), sequence (P14780 whole entry): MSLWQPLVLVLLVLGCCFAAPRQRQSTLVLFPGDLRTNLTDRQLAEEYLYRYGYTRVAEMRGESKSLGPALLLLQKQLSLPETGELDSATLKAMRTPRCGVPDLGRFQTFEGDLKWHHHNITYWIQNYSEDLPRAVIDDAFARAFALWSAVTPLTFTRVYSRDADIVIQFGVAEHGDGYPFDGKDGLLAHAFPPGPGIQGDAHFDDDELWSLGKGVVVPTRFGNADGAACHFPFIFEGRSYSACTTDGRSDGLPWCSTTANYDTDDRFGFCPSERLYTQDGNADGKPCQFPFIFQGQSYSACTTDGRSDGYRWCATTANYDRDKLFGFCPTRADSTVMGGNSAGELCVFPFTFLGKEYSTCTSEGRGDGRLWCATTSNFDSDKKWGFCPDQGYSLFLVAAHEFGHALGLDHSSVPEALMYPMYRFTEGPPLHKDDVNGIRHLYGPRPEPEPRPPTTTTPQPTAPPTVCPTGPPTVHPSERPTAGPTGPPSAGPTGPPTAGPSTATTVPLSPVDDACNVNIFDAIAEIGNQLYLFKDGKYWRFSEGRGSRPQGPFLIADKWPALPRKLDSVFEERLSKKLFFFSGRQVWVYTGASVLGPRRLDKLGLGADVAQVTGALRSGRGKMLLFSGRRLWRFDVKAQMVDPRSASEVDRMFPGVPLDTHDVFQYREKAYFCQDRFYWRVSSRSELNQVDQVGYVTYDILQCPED
Neprilysin (Homo sapiens), sequence (P08473 whole entry): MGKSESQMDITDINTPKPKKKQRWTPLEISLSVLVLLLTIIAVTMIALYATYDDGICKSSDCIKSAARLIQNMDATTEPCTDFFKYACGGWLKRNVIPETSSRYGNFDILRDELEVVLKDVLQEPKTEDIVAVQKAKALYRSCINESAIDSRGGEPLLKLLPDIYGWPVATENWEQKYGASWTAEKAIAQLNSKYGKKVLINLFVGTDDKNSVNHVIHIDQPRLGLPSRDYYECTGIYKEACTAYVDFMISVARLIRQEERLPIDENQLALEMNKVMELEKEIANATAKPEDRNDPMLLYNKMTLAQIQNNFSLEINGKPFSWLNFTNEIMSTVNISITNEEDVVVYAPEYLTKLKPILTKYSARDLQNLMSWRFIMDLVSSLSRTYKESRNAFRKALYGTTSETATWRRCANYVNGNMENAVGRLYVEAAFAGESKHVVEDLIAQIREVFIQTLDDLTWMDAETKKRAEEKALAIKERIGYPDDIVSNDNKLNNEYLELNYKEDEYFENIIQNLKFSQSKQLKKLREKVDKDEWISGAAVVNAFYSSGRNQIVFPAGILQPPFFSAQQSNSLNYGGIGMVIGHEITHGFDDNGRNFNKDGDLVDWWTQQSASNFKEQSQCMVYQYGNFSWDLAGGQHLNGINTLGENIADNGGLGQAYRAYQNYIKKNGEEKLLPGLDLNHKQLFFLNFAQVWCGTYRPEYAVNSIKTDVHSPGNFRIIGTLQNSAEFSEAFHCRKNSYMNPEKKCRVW
72 kDa type IV collagenase (Homo sapiens), sequence (P08253 110-660 limits assumed): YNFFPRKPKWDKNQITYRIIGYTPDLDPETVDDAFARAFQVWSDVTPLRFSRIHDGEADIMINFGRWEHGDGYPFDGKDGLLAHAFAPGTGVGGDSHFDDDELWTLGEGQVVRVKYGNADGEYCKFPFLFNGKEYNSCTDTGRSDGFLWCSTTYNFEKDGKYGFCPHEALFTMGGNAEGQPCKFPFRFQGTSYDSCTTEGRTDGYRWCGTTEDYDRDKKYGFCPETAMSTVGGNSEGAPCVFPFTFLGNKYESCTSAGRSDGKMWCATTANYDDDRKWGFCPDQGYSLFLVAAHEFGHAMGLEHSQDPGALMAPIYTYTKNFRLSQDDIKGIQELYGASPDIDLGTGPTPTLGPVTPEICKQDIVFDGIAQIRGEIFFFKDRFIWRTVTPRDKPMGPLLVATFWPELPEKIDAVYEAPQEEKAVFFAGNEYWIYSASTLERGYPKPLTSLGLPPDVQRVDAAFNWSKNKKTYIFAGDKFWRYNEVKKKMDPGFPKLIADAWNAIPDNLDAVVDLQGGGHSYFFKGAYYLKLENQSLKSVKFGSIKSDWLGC

As for `COc1cccc2c1C(=O)c1c(O)c3c(c(O)c1C2=O)C[C@@](O)(C(=O)CO)C[C@@H]3O[C@H]1C[C@H](NC(=O)[C@H](CC(C)C)NC(=O)[C@H](Cc2ccc(O)cc2)NC(=O)[C@H](COCc2ccccc2)NC(=O)CNC(=O)[C@H](CC(C)C)NC(=O)C2CCCN2C(=O)CCC(=O)O)[C@H](O)[C@H](C)O1` (stereo partly drawn) (Suc-[ξP]LGS(Bn)YL-{Doxorubicin(3'-N)}), the Ratio in series [1] is 20; in [2], 89; in series [4] it was 52; in [6], less than 1. This compound returned a solubility in series [3] of 1400 µg/mL (≈ 1030 µM). Besides, the remaining at 6 h in series [5] stood at 100%.
Consider `COc1cccc2c1C(=O)c1c(O)c3c(c(O)c1C2=O)C[C@@](O)(C(=O)CO)C[C@@H]3O[C@H]1C[C@H](NC(=O)[C@H](CC(C)C)NC(=O)[C@H](Cc2ccc(O)cc2)NC(=O)[C@@H](NC(=O)CNC(=O)[C@H](CO)NC(=O)[C@@H]2CCCN2C(=O)c2cc(S(=O)(=O)O)cc(S(=O)(=O)O)c2)[C@@H](C)OCc2ccccc2)[C@H](O)[C@H](C)O1` (X4-PSGT(Bn)YL-{Doxorubicin(3'-N)}), for which the Ratio in [1] was 114; in [2], greater than 120; in series [4], greater than 120; in series [8] it was 13; in [6], less than 1. This compound returned a Drug uptake in series [7] of 600 pmol/g. For the same compound, in [5], the remaining at 6 h stood at 100%.
As for `COc1cccc2c1C(=O)c1c(O)c3c(c(O)c1C2=O)C[C@@](O)(C(=O)CO)C[C@@H]3O[C@H]1C[C@H](NC(=O)[C@H](CC(C)C)NC(=O)[C@H](Cc2ccc(O)cc2)NC(=O)[C@H](COCc2ccccc2)NC(=O)CNC(=O)[C@H](CC(C)C)NC(=O)[C@@H]2CCCN2C(=O)CS(=O)(=O)O)[C@H](O)[C@H](C)O1` (X5-PLGS(Bn)YL-{Doxorubicin(3'-N)}), the Ratio in [1] is 37; in series [2], 111; in series [4] it was 25; in series [8], 16; in series [6], less than 1. In [7], this compound showed a Drug uptake of 1500 pmol/g. The compound further gave a solubility in series [3] greater than 2400 µg/mL. Moreover, the remaining at 6 h in series [5] came to 90%.
On to `COc1cccc2c1C(=O)c1c(O)c3c(c(O)c1C2=O)C[C@@](O)(C(=O)CO)C[C@@H]3O[C@H]1C[C@H](NC(=O)[C@H](CC(C)C)NC(=O)[C@H](Cc2ccc(O)cc2)NC(=O)[C@H](COCc2ccccc2)NC(=O)CNC(=O)[C@H](CCCNC(N)=O)NC(=O)[C@@H]2CCCN2C(=O)CS(=O)(=O)O)[C@H](O)[C@H](C)O1` (X5-P[Cit]GS(Bn)YL-{Doxorubicin(3'-N)}), for which the Ratio in series [1] is 25; in series [2], 56; in series [4], 38; in series [6], less than 1. This compound also returned a solubility in [3] greater than 2300 µg/mL. In series [5], the remaining at 6 h was determined as 29%.
For the compound `COc1cccc2c1C(=O)c1c(O)c3c(c(O)c1C2=O)C[C@@](O)(C(=O)CO)C[C@@H]3O[C@H]1C[C@H](N)[C@H](O)[C@H](C)O1` [DOXORUBICIN], the Activity in the series on Bone marrow [9] is 0.1%; with Bone marrow [10] it was 0.2%; in the series with Bone marrow [11], 0.3%; in the series on Bone marrow [12], 0.4%. Also, the Drug uptake in series [7] is reported as 1600 pmol/g. The Ratio in series [8] is listed as 1.

The values are drawn from ChEMBL document CHEMBL1156831, “Discovery of matrix metalloproteases selective and activated peptide-doxorubicin prodrugs as anti-tumor agents” (Bioorg Med Chem Lett, 2010).
